In one data set the test system is Liver. In words: Intrinsic clearance in human liver microsomes at 1 uM after 30 mins by LC-MS/MS method. The class given is ADME, microsome. To be noted: 0.5 h. On the technique in general: Liver microsomes are a subcellular fraction often used to study metabolism.
Another data set addresses hERG (KCNH2) (Homo sapiens, UniProt Q12809). In words: Inhibition of human ERG at 11.1 uM relative to control.
Data set [1] is described as follows: Intrinsic clearance in rat hepatocytes assessed per million cells at 1 uM after 120 mins by LC-MS/MS method. Format: ADME, cell-based, Hepatocyte. To be noted: 2 h.
The species entered for a further data set is Sus scrofa. In words: Inhibition of pig pepsin up to 100 uM using MOCAc-Ala-Pro-Ala-Lys-Phe-Phe-Arg-Leu-Lys(Dnp)-NH2 as substrate after 60 mins by spectrophotometric method. As to conditions: tested as the 2H-labelled form.
The test system of data set [2] is Mus musculus. The data set is described as follows: Reduction of amyloid beta-42 levels in C57BL/6 mouse brain at 50 mg/kg, po after 1.5 to 16 hrs by immunoassay relative to vehicle-treated control. The class given is functional, organism-based. As to conditions: tested as the 2H-labelled form. The essentials:
(§1)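 PK/PD study in C57BL/6 mice given 50 mg/kg orally. Brain Aβ40 and Aβ42 and plasma Aβ40 levels were followed over time alongside free brain and plasma exposure, and compared with vehicle-treated controls.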

The target of data set [3] is Cathepsin S (Homo sapiens) (UniProt P25774). The data set is described as follows: Inhibition of full length recombinant human cathepsin S up to 100 uM using Z-Leu-Arg-AMC as substrate after 30 mins by spectrophotometric method. To be noted: tested as the 2H-labelled form.
Chain of Cathepsin S (Homo sapiens) (P25774 115-331 limits assumed): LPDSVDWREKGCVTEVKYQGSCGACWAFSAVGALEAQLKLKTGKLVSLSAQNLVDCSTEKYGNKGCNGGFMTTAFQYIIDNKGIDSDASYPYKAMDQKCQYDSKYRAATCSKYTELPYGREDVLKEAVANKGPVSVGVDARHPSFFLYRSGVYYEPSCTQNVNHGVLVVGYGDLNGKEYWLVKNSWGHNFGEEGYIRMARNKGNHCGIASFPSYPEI
Data set [4] deals with Mus musculus. The data set is described as follows: Reduction of amyloid beta-40 levels in C57BL/6 mouse plasma at 50 mg/kg, po after 1.5 to 16 hrs by immunoassay. The class given is functional, organism-based. As to conditions: tested as the 2H-labelled form. In a few lines: as §1
Data set [5] deals with Cathepsin D (Homo sapiens) (UniProt P07339). In words: Inhibition of human cathepsin D up to 100 uM using MOCAc-Gly-Lys-Pro-Ile-Leu-Phe-Phe-Arg-Leu-Lys(Dnp)-D-Arg-NH2 as substrate after 10 mins by spectrophotometric method. As to conditions: tested as the 2H-labelled form.
Chain of Cathepsin D (Homo sapiens) (P07339 65-162 limits assumed): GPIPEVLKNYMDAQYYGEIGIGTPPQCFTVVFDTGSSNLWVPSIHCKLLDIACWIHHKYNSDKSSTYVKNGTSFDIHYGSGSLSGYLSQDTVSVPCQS
Chain of Cathepsin D (Homo sapiens) (P07339 169-412 limits assumed): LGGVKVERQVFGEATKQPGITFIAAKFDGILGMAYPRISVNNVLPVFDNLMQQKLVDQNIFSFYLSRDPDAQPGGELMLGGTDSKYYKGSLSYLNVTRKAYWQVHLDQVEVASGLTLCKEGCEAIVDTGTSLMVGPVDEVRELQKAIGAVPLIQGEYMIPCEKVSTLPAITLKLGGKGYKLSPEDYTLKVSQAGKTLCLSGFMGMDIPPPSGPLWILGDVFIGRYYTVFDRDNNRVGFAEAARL
A further data set addresses T1, Renin (Homo sapiens) (UniProt P00797).
T1 sequence (whole entry): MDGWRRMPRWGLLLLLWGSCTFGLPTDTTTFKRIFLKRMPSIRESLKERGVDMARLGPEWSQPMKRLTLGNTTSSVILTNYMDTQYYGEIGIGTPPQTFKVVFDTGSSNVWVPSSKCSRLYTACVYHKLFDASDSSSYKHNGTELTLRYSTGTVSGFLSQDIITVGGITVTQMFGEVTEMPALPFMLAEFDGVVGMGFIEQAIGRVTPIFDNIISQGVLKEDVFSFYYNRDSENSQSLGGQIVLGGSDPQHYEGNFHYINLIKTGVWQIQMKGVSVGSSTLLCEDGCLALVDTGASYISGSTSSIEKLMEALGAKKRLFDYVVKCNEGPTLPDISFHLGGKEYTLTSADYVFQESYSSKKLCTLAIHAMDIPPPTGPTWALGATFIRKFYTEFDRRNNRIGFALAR
In words: Inhibition of full length recombinant human renin up to 100 uM using DABCYL-gamma-Abu-Ile-His-Pro-Phe-His-Leu-Val-Ile-His-Thr-EDANS as substrate after 60 mins by spectrophotometric method. As to conditions: tested as the 2H-labelled form.

Data set [6] has as its system Mus musculus. In words: Reduction of amyloid beta-40 levels in C57BL/6 mouse brain at 50 mg/kg, po after 1.5 to 16 hrs by immunoassay relative to vehicle-treated control. Format: functional, organism-based. As to conditions: tested as the 2H-labelled form. In a few lines: as §1
For data set [7], the target named is T2, Beta-secretase 1 (Homo sapiens, UniProt P56817). The data set is described as follows: Inhibition of BACE1 in human SH-SY5Y cells assessed as decrease in sAPP-beta release after 16 to 17 hrs. Format: cell-based.
T2 sequence (P56817 whole entry, the tested form may be a part): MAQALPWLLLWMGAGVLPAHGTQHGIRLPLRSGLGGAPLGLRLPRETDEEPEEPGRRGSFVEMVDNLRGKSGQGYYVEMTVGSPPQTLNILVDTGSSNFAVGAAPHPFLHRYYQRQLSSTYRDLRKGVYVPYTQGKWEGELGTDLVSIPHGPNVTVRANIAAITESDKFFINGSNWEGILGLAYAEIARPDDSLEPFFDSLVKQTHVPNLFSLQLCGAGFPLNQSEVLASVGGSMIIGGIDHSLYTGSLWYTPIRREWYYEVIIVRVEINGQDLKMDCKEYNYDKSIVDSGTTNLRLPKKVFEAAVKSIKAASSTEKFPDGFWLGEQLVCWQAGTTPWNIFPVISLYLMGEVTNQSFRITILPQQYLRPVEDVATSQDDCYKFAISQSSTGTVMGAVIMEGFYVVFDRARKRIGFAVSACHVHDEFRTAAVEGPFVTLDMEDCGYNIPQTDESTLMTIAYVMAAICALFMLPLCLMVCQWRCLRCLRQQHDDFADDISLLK
Data set [8] concerns the target T2, Beta-secretase 1. In words: Inhibition of human BACE1 (1 to 460 residues) fused with Fc domain of IgG1 expressed in HEK293 cells preincubated for 10 mins followed by substrate addition measured after 17 mins by TR-FRET assay. The class given is cell-based. The essentials:
(§2)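 Biochemical protease assays on the human BACE1 or BACE2 enzyme. Both assays use the same fluorescently labelled peptide substrate, designed to span the BACE cleavage site of APP.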

Data set [9] can be described thus: Unbound brain-to-plasma concentration ratio in CD rat at 5 mg/kg, po as cassette dose after 2 hrs by LC-MS/MS method. Format: ADME, organism-based. To be noted: brain and plasma, read-out: K(p,uu,brain).
Data set [10] deals with Voltage-gated inwardly rectifying potassium channel KCNH2 (Homo sapiens, UniProt Q12809). In words: Inhibition of human ERG.
Chain of Voltage-gated inwardly rectifying potassium channel KCNH2 (Q12809 whole entry): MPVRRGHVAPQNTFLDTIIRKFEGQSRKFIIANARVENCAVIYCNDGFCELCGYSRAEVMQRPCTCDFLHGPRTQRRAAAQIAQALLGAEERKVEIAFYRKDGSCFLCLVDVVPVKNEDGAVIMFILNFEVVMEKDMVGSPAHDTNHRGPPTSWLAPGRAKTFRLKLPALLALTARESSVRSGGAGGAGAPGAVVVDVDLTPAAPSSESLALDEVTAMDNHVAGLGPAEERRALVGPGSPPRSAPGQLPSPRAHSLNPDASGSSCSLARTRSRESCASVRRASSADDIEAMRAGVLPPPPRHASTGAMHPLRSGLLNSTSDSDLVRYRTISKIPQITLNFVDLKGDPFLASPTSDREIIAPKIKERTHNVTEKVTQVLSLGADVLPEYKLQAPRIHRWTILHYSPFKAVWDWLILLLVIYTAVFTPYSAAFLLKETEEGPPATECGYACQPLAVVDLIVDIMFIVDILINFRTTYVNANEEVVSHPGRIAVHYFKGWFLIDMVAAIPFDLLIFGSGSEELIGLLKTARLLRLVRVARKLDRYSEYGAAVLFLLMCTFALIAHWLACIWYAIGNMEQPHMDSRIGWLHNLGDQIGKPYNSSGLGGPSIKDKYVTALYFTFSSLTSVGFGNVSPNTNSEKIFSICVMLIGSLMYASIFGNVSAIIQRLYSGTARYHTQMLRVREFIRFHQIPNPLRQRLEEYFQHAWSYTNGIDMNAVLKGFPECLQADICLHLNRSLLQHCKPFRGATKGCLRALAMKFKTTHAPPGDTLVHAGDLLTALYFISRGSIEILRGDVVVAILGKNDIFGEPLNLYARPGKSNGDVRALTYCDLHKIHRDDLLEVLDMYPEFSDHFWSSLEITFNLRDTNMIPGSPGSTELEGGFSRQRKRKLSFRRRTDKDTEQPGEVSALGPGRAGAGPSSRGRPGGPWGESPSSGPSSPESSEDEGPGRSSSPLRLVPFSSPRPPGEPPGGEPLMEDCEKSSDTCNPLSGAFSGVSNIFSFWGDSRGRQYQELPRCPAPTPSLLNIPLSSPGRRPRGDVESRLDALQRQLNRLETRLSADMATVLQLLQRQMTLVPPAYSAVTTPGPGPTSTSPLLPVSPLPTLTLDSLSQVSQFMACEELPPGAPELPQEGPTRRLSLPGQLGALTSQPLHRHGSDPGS
The target in data set [11] is T3, Beta-secretase 2 (Homo sapiens, UniProt Q9Y5Z0).
T3 sequence (Q9Y5Z0 whole entry): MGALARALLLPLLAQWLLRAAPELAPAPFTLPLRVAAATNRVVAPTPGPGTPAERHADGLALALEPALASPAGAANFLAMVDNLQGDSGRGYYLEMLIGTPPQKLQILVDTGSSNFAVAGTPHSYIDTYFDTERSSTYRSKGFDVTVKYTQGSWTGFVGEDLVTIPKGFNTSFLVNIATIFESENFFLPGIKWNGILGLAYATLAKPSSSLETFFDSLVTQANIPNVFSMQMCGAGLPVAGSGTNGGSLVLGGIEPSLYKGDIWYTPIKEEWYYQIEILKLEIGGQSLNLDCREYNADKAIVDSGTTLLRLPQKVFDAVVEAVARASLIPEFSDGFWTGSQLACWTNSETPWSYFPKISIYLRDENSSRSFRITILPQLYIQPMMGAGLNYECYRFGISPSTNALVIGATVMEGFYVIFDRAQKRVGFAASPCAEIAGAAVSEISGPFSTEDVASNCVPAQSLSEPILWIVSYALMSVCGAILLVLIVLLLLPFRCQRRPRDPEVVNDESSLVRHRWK
In words: Inhibition of BACE2 in human MNT1 cells assessed as increase in M-beta accumulation at 10 uM after 24 hrs by Western blot method. The class given is cell-based. The essentials: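 Human melanocyte MNT1 cells incubated with a range of inhibitor concentrations or vehicle (0.1% DMSO). Cells then processed to detect parent PMEL (P1) and the proteolytically cleaved Mβ fragment. Mβ fragment accumulation serves as the read-out of BACE2 inhibition.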
(Immunoblotting shows a protein as a band on a membrane.)

The test system of a further data set is Brain. The data set is described as follows: Fraction unbound in C57BL/6 mouse brain at 50 mg/kg, po after 3 hrs by LC-MS/MS analysis. To be noted: in vivo. The class given is ADME, organism-based.
Data set [12] relates to Mus musculus. In words: Reduction of amyloid beta-42 levels in C57BL/6 mouse brain at 50 mg/kg, po after 3 hrs by immunoassay relative to vehicle-treated control. The class given is functional. Further details: scale not given: the % may be the effect or the level left. The essentials: as §1
The nature of data set [13]: Unbound brain-to-plasma concentration ratio in CD rat at 1 mg/kg, po as cassette dose after 2 hrs by LC-MS/MS method. The class given is ADME, organism-based. As to conditions: brain and plasma, read-out: K(p,uu,brain).
The target of data set [14] is T3, Beta-secretase 2. In words: Inhibition of human BACE2 (1 to 473 residues) using CEVNLDAEFK as substrate preincubated for 10 mins followed by substrate addition measured after 6.5 hrs by TR-FRET assay. In a few lines: as §2
Data set [15] has as its target T3, Beta-secretase 2. In words: Inhibition of BACE2 in human MNT1 cells assessed as increase in M-beta accumulation at 10 nM after 24 hrs by Western blot method. To be noted: 0.01 µM. The class given is cell-based. In a few lines:
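Human melanocyte MNT1 cells incubated with a range of inhibitor concentrations or vehicle (0.1% DMSO), then processed to detect parent PMEL (P1) and the proteolytically cleaved Mβ fragment. Mβ accumulation serves as the read-out of BACE2 inhibition.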

The nature of data set [16]: Apparent permeability across MDCK cells expressing MDR1 after 2 hrs by LC-MS/MS method. To be noted: dog. Format: ADME, cell-based, Canis lupus familiaris.

The source made the active and inactive calls. No cut-off for these calls is given here.

Chain of hERG (KCNH2) (Q12809 whole entry): as the sequence (Q12809 whole entry) above

As usually defined, the inhibition is the share of the control response that was lost under treatment. Regarding `[2H]C1([2H])OC(N)=N[C@]12c1cc(-c3cncnc3)ccc1C[C@]21CC[C@@H](OC)[C@H](CC)C1`, the figures for the CLH (in the data set on Liver; in [1]) were 149 µL/min/mg and 138 µL/min/10^6 cells, respectively. At 11.1 µM the inhibition on hERG (KCNH2) was 15%.

Regarding `CO[C@H]1CC[C@@]2(Cc3ccc(-c4cncnc4)cc3[C@@]23COC(N)=N3)C[C@@H]1C`, the inhibition entry (in the data set listed under Sus scrofa; in data set [3]; in [5]; on Renin (Homo sapiens)) was “inactive” throughout. In addition, the result with Mus musculus [2] and in the data set on Mus musculus [6] was inactive. Moreover, the outcome in the data set on Mus musculus [4] was Active.

By IC50 is commonly meant the concentration that gives 50% inhibition. What is called Ki is the dissociation constant of the complex between target and ligand, obtained from inhibition or displacement. For the compound `[2H]C1([2H])OC(N)=N[C@]12c1cc(-c3cccnc3)ccc1C[C@]21CC[C@@H](OC)CC1`, the IC50 at Beta-secretase 1 [7] was found to be 0.007 µM. This compound gave a Ki on Beta-secretase 1 [8] of 0.43 µM.

In the case of `[2H]C1([2H])OC(N)=N[C@]12c1cc(-c3cc(Cl)cc(C#N)c3)ccc1C[C@]21CC[C@@H](OC)CC1`, the Kp uu at 2 h in [9] came to 0.68. Besides, the figures for the CLH (in the data set with Liver; in [1]) were 11.5 µL/min/mg and 8.7 µL/min/10^6 cells, respectively.

Take `[2H]C1([2H])OC(N)=N[C@]12c1cc(-c3cncnc3)ccc1C[C@@]21CC[C@H](OC)[C@@H](C)C1`: the CLH stood at 47 µL/min/mg in the data set with Liver and 66 µL/min/10^6 cells in [1]. For the same compound, the IC50 in data set [10] is more than 33 µM. Besides, the “inhibition (INH)” value at Beta-secretase 2 [11] is on record as “Active”. For the same compound, the “Drug uptake(free)” value with Brain is 50 nM. For the same compound, the Activity in the data set with Mus musculus [12] came to 30%.

Take `[2H]C1([2H])OC(N)=N[C@]12c1cc(-c3cncnc3)ccc1C[C@]21CC[C@@H](OC)[C@H](C)C1`: the CLH turned out to be 52.4 µL/min/mg in the data set on Liver and 82 µL/min/10^6 cells in data set [1]. The same compound displayed an IC50 in data set [10] of more than 33 µM.

As for `COc1cc(C#N)cc(-c2ccc3c(c2)[C@@]2(COC(N)=N2)[C@]2(CC[C@H](OC)CC2)C3)c1`, the CLH amounted to 13.9 µL/min/mg in the data set on Liver and 23.9 µL/min/10^6 cells in data set [1]. Also, the Kp uu at 2 h in [13] amounted to 0.07.

Consider `NC1=N[C@@](c2cccc(-c3cncnc3)c2)(c2ccnc(C(F)F)c2)c2cccc(F)c21` [AZD-3839], for which the 50% inhibitory concentration (IC50) against Beta-secretase 2 [14] is 0.0009 µM. In addition, the “inhibition (INH)” value on Beta-secretase 2 [15] is reported as “Active”.

Take `[2H]C1([2H])OC(N)=N[C@]12c1cc(-c3cncnc3)ccc1C[C@@]21C[C@@H](C)[C@H](OC)[C@@H](C)C1` (racemic): the results for the CLH (in the data set on Liver; in data set [1]) were 187 µL/min/mg and 137 µL/min/10^6 cells, respectively.

Take `[2H]C1([2H])OC(N)=N[C@]12c1cc(-c3cc(C#N)cc(OC)c3)ccc1C[C@]21CC[C@@H](OC)CC1`: in data set [9], the Kp uu at 2 h was found to be 0.27. Besides, the values for the CLH (with Liver; in data set [1]) were 15.7 µL/min/mg and 25.1 µL/min/10^6 cells, respectively.

Turning to `CO[C@H]1CC[C@]2(CC1)Cc1ccc(-c3cc(Cl)cc(C#N)c3)cc1[C@@]21COC(N)=N1`, the figures for the CLH (in the data set on Liver; in data set [1]) were 11.1 µL/min/mg and 11.6 µL/min/10^6 cells, respectively. Further, in data set [13], the Kp uu at 2 h came out at 0.21. In addition, in data set [16], the permeability result is recorded as “Impermeable”.

For the compound `[2H]C1([2H])OC(N)=N[C@]12c1cc(-c3cncnc3)ccc1C[C@@]21CC[C@H](OC)[C@@H](CC)C1`, the CLH in the data set with Liver stood at 153 µL/min/mg; in [1], 158 µL/min/10^6 cells. This compound yielded an inhibition at 11.1 µM at hERG (KCNH2) of 29%.

With `[2H]C1([2H])OC(N)=N[C@]12c1cc(-c3cncnc3)ccc1C[C@]21CC[C@@H](OC)CC1`, the IC50 on Beta-secretase 1 [7] came to 0.007 µM. The inhibition constant Ki on Beta-secretase 1 [8] is 0.134 µM.

These data come from ChEMBL document CHEMBL4043307, “Toward β-Secretase-1 Inhibitors with Improved Isoform Selectivity” (J Med Chem, 2018).
